The target in assay [1] is Glyceraldehyde-3-phosphate dehydrogenase (Homo sapiens) (UniProt P04406). Briefly: Covalent inhibition of human recombinant his tagged GAPDH expressed in Escherichia coli at 100 uM measured after 3 hrs by spectrophotometric analysis relative to control. The gist of the method:
(§1)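 His-tagged hGAPDH from E. coli, 2 μM, preincubated at 25 °C with 10, 50 or 100 μM inhibitor for 30 min or 3 h in 10 mM TEA, 5 mM EDTA, 10 mM arsenate, pH 7.6. Residual activity of aliquots (enzyme 30–50 nM) measured with 1.5 mM NAD+, 100 μM DL-GAP, NADH at 340 nm, 25 °C. Relative to untreated enzyme; independent duplicates, mean ± SD.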

Assay [2] shares this target. Briefly: Binding affinity to human recombinant his tagged GAPDH expressed in Escherichia coli assessed as pseudo first order reaction at 2 mM at pH 7 in presence of beta mercaptoethanol measured for 1 hr by HPLC method.
Assay [3] has the same target. Briefly: Binding affinity to human recombinant his tagged GAPDH expressed in Escherichia coli assessed as absolute rate constant at 2 mM at pH 7 in presence of beta mercaptoethanol measured for 1 hr by HPLC method.
The target is the same in assay [4]. The assay can be described thus: Covalent inhibition of human recombinant his tagged GAPDH expressed in Escherichia coli assessed as residual activity at 100 uM measured after 3 hrs by spectrophotometric analysis. The method in brief:
as §1

For assay [5] the target is unchanged. Briefly: Covalent inhibition of human recombinant his tagged GAPDH expressed in Escherichia coli at 50 uM measured after 30 mins by spectrophotometric analysis relative to control. The gist of the method:
as §1

Assay [6] relates to PaCa-44. The assay can be described thus: Antiproliferative activity against human PaCa-44 cells assessed as reduction in cell growth at 100 uM incubated for 48 hrs by crystal violet staining based analysis. The format is functional. The method in brief:
(§2)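 PDAC lines and normal fibroblasts in DMEM-Glutamax, 10% FBS, 50 μg/ml gentamicin, 37 °C, 5% CO2. Seeded 5×10^3 cells/well for PDAC lines and 8×10^3 cells/well for fibroblasts. After 24 h, treated 48 h with 1–100 μM from 100 mM DMSO stocks. Crystal Violet read at A595, normalized to untreated cells. Mean ± SD (n = 4).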

In assay [7] the target is Glyceraldehyde-3-phosphate dehydrogenase (Homo sapiens) (UniProt P04406). Briefly: Inhibition of human recombinant his tagged GAPDH expressed in Escherichia coli at 10 uM incubated for 48 hrs relative to control. The gist of the method:
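Recombinant hGAPDH, 2 μM, with 10 μM inhibitor for 48 h at 37 °C in TEA/EDTA buffer, pH 7.6. Residual activity measured by the arsenate/NAD+/GAP assay, NADH at 340 nm, 25 °C. Expressed versus untreated enzyme; independent duplicates, mean ± SD.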

For assay [8] the target is unchanged. Briefly: Inhibition of recombinant his tagged-GAPDH in human PANC-1 cells expressed in Escherichia coli at 100 uM relative to control.
Assay [9] has the same target. Briefly: Binding affinity to human recombinant his tagged GAPDH expressed in Escherichia coli assessed elimination of racker band at measured after 30 hrs by spectrophotometric analysis. The gist of the method: (§3)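 Racker band loss. 100 μM His-tagged hGAPDH (expressed in E. coli) with 200 μM inhibitor in 10 mM TEA, 5 mM EDTA, 10 mM KH2PO4, pH 7.6. Absorbance at 340 nm followed until reaction completion; traces fitted to a kinetic equation.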

Assay [10] shares this target. Briefly: Binding affinity to human recombinant his tagged GAPDH expressed in Escherichia coli assessed as time constant at 200 uM measured after 30 hrs by spectrophotometric analysis. The gist of the method:
as §3

Assay [11] has the same target. The assay can be described thus: Binding affinity to human recombinant his tagged GAPDH expressed in Escherichia coli assessed as time constant at 200 uM measured after 1 min by spectrophotometric analysis. The method in brief: as §3
Assay [12] shares this target. The assay can be described thus: Covalent inhibition of human recombinant his tagged GAPDH expressed in Escherichia coli at 10 uM measured after 30 mins by spectrophotometric analysis relative to control. The gist of the method:
as §1

For assay [13] the target is unchanged. The assay can be described thus: Binding affinity to human recombinant his tagged GAPDH expressed in Escherichia coli assessed elimination of racker band measured within 1 min by spectrophotometric analysis. The method in brief:
as §3

The subject of a further assay is PaCa-3. The assay can be described thus: Antiproliferative activity against human PaCa-3 cells assessed as reduction in cell growth at 1 to 100 uM incubated for 48 hrs by crystal violet staining based analysis. The format is functional. As to conditions: dose 1-100 µM. The gist of the method: as §2
Assay [14] deals with PaCa-44. The assay can be described thus: Antiproliferative activity against human PaCa-44 cells assessed as reduction in cell growth at 1 to 100 uM incubated for 48 hrs by crystal violet staining based analysis. The format is functional. As to conditions: dose 1-100 µM. The method in brief: as §2
Assay [15] relates to PANC-1. Briefly: Antiproliferative activity against human PANC-1 cells assessed as reduction in cell growth at 1 to 100 uM incubated for 48 hrs by crystal violet staining based analysis. The format is functional. As to conditions: dose 1-100 µM. The gist of the method:
as §2

In assay [16] the test system is MIA PaCa-2. The assay can be described thus: Antiproliferative activity against human MIA PaCa-2 cells assessed as reduction in cell growth at 1 to 100 uM incubated for 48 hrs by crystal violet staining based analysis. The format is functional. As to conditions: dose 1-100 µM. The gist of the method:
as §2

The subject of the next assay is Fibroblast. The assay can be described thus: Antiproliferative activity against human Fibroblast assessed as reduction in cell growth at high concentration incubated for 48 hrs by crystal violet staining based analysis relative to control. It counts as functional. Details: scale not given: the % may be the effect or the level left. The method in brief:
as §2

Assay [17] is described as follows: Antiproliferative activity in human PaCa-3 cells habouring wild type p53 assessed as decrease in cell growth at 5 uM measured after 48 hrs by Crystal violet staining based analysis relative to control. The format is functional. Details: scale not given: the % may be the effect or the level left. The gist of the method:
(§4)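 PaCa-3 (wt p53) and mutant-p53 PDAC lines exposed 48 h to 5 or 10 μM. Growth by Crystal Violet staining, each line normalized to its own untreated control. Mean ± SD, n = 4.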

Assay [18] deals with PANC-1. Briefly: Antiproliferative activity in human PANC-1 cells habouring p53 mutant/R273H assessed as decrease in cell growth at 10 uM measured after 48 hrs by Crystal violet staining based analysis. The format is functional. The method in brief:
as §4

Assay [19] concerns MIA PaCa-2. Briefly: Antiproliferative activity in human MIA PaCa-2 cells habouring p53 mutant/R248W assessed as decrease in cell growth at 10 uM measured after 48 hrs by Crystal violet staining based analysis. The format is functional. The method in brief:
as §4

Assay [20] concerns PaCa-44. Briefly: Antiproliferative activity in human PaCa-44 cells habouring p53 mutant/C176S assessed as decrease in cell growth at 10 uM measured after 48 hrs by Crystal violet staining based analysis. The format is functional. The gist of the method:
as §4

Assay [21] can be described thus: Antiproliferative activity in human PaCa-3 cells measured after 48 hrs by Crystal violet staining based analysis. The format is functional, cell-based. As to conditions: Paca3, 48 h. The gist of the method:
(§5)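 IC50 from Crystal Violet growth curves. Cells in DMEM-Glutamax with 10% FBS, seeded, then exposed after 24 h to 1–100 μM for 48 h. A595 normalized to untreated cells. Three independent experiments.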

A short description of assay [22]: Antiproliferative activity in human PaCa-44 cells measured after 48 hrs by Crystal violet staining based analysis. The format is functional, cell-based. As to conditions: PaCa-44, 48 h. The gist of the method: as §5
In assay [23] the test system is PANC-1. The assay can be described thus: Antiproliferative activity in human PANC-1 cells measured after 48 hrs by Crystal violet staining based analysis. It counts as functional, cell-based. As to conditions: PANC-1, 48 h. The gist of the method:
as §5

The test system of assay [24] is MIA PaCa-2. Briefly: Antiproliferative activity in human MIA PaCa-2 cells measured after 48 hrs by Crystal violet staining based analysis. It counts as functional, cell-based. As to conditions: MIA PaCa-2, 48 h. The method in brief: as §5
Assay [25] deals with Glyceraldehyde-3-phosphate dehydrogenase (Homo sapiens) (UniProt P04406). The assay can be described thus: Inhibition of recombinant his tagged-GAPDH in human PaCa-44 cells expressed in Escherichia coli at 100 uM relative to control.
Assay [26] has the same target. Briefly: Inhibition of recombinant his tagged-GAPDH in human PaCa-3 cells expressed in Escherichia coli at 100 uM relative to control.

The results in this text go back to ChEMBL document CHEMBL5325420, “Discovery of a spirocyclic 3-bromo-4,5-dihydroisoxazole covalent inhibitor of hGAPDH with antiproliferative activity against pancreatic cancer cells” (Eur J Med Chem, 2023).

pIC50: −log10 of the molar value. Activity calls are given as the source filed them. The calls are words filed in the database; no cut-off is given here.

Sequence of Glyceraldehyde-3-phosphate dehydrogenase (Homo sapiens) (P04406 2-335 limits assumed): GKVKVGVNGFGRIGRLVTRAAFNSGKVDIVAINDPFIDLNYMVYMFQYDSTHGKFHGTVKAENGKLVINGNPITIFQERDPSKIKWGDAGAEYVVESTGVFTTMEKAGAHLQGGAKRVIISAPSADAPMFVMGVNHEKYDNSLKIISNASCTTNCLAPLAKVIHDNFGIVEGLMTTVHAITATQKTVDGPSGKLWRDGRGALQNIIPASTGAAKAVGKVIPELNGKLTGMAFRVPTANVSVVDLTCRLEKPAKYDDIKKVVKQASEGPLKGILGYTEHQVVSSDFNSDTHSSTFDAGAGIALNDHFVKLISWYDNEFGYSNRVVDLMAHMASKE

For `O=C(O)c1ccc(C2CC(Br)=NO2)cc1` (centres undefined), the inhibition – broadly, the relative decrease from the control value, in per cent – in assay [1] was found to be 40%. The K in assay [2] is 1.11 10^-6/s; in assay [3] it was 1.84 10^-6/M/s.

Turning to `BrC1=NOC(c2cccs2)C1` (centres undefined), in assay [4], the inhibition entry was “inactive”.

`Oc1ccc(C2CC(Br)=NO2)cc1` (centres undefined): in assay [1], the inhibition was found to be 40%.

As for `O=C(O)c1cccc(C2CC(Br)=NO2)c1` (centres undefined), the inhibition in assay [1] is 20%.

With `O=C(O)c1ccc2c(c1)CCCC21CC(Br)=NO1` (centres undefined), the inhibition was 40% in assay [1], 100% in assay [5], 40% in [7] and 30% in assay [8]. Further, the outcome with PaCa-44 [6] was Active. The K is < 1 10^-8/s in assay [2] and < 1 10^-8/M/s in assay [3].

Regarding `C=CC(=O)N1CCC[C@@H](n2nc(-c3ccc(Oc4ccccc4)cc3)c3c(N)ncnc32)C1`, the K in assay [3] was 10.4 10^-4/M/s.

As for `O=C(O)c1ccc(C2CC(Br)=NO2)s1` (centres undefined), the inhibition in assay [1] was 20%.

Regarding `BrC1=NOC(c2ccccc2)C1` (centres undefined), the inhibition in [1] worked out at 40%. Also, in [9], the inhibition result was “inactive”. Further, the figures for the K in [10], in assay [2] and in [3] were 908 min, 6.62 10^-5/s and 1.1 10^-4/M/s, respectively.

Turning to `NS(=O)(=O)c1ccc(C2CC(Br)=NO2)cc1` (centres undefined), the inhibition entry in assay [4] was “inactive”.

With `BrC1=NOC(c2ccc(-c3nnn[nH]3)cc2)C1` (centres undefined), in assay [4], the inhibition entry is “inactive”.

`CC(C)[C@H]1CC[C@@]2(CO2)[C@H]2C(=O)OCC(C(=O)O)=C[C@H]12`: the K in assay [11] is 0.701 min.

On to `BrC1=NOC2(CCCc3ccccc32)C1` (centres undefined), for which the inhibition in assay [1] amounted to 40%; in assay [5], 100%; in assay [12], 100%; in assay [7] it was 100%; in assay [8], 100%; in assay [25] it was 100%. Besides, in [26], the inhibition amounted to 100%. Also, the inhibition result in assay [13] is “Active”. In addition, the K in assay [11] was 0.2 min; in assay [2], 5.25 10^-6/s; in assay [3], 8.75 10^-6/M/s. The outcome with PaCa-3, with PaCa-44 [14], in the assay on PANC-1 [15], in the assay with MIA PaCa-2 [16], in the assay on PANC-1 [18] and with MIA PaCa-2 [19] was Active. For the same molecule, the outcome in the assay on PaCa-44 [20] was Active. Moreover, the Activity is 20% in the assay with Fibroblast and 42% in [17]. Moreover, the pIC50 – broadly, the negative decadic logarithm of the IC50, by convention in mol/L – in assay [21] is 5.33; in assay [22] it was 4.79; with PANC-1 [23], 4.66; in the assay on MIA PaCa-2 [24], 4.82.

`O=C(O)c1ccccc1C1CC(Br)=NO1` (centres undefined): the inhibition entry in assay [4] is “inactive”.

With `O=S(=O)(O)c1ccc(C2CC(Br)=NO2)cc1` (centres undefined), in [1], the inhibition was 20%.
